CSN inh: inhibitors of CSN-mediated cullin deneddylation, primary screen, biochemical, fluorescence polarization, uHTS. Purified CSN, SCF-Nedd8-OG deneddylation. inhibition, % at 12.5 µM. actives 0.38% (n = 360,000). AID 651999, 2013;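 active means pattern-corrected inhibition above about 35%, with an unprinted fluorescence ratio check between 0.5 and 1.5, limit read from the data, passing the limit was not always enough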;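 further: 0% = enzyme with substrate and 100% = substrate without enzyme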
Target sequence (Q92905 whole entry, looked up, one chain of several): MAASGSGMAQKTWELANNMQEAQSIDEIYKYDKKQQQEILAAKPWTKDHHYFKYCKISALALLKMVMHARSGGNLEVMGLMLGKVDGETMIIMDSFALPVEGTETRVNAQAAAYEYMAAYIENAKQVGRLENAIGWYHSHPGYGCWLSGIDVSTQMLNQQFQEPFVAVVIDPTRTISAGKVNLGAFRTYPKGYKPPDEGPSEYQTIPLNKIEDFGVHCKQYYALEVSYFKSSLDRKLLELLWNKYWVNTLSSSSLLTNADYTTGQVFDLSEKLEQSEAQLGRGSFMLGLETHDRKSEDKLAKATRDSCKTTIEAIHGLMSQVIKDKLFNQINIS
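Schedule: reaction 90 min, room temperature / Assay system: HEK293T-derived human Csn5 enzyme / Input: Csn5 at 0.24 nM final / Measure: inhibition of Csn5 cleavage, % / Control set: substrate-only high control, full reaction low control / Technique: fluorescence polarization of the substrate / Buffer or medium: Tris/NaCl/DTT buffer, pH 7.5 / Reagent: SCFSkp2-Nedd8OG substrate at 10 nM final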
TPT1 inhibitor: Candida albicans TPT1 enzyme inhibitors, primary screen, biochemical, fluorescence polarization. actives 0.81% (n = 300,000). inhibition, % at 5 µM. AID 1962, 2009. recombinant caTPT1, FP RNA substrate dephosphorylation. tRNA 2'-phosphotransferase TPT1 (Candida albicans SC5314);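 active means inhibition above the mean of all tested compounds plus 3 SD, set per screening campaign, cut at about 24% in these data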;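 further: plate controls were DMSO alone for no effect and ferristatin control at 100 nM for full effect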
HNF4A DNA FP: change in binding of human HNF4A to DNA, primary screen, biochemical, fluorescence polarization, FITC-DNA. 1 h. actives 0.3% (n = 360,000). activity change, % at 10 µM. AID 1224865, 2016. Hepatocyte nuclear factor 4-alpha (Homo sapiens), P41235; in the data active means activity change above about 30%, passing the limit was not always enough
CRFR2-BP antag: antagonists of CRF-BP/CRF-R2 complex, primary screen, cell-based, HEK293, calcium dye fluorescence, uHTS. CRF-induced calcium fluorescence. inhibition, % at 11.8 µM. actives 0.59% (n = 350,000). AID 588475, 2011;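 active means inhibition of the ligand-induced calcium signal above about 50% at the single tested concentration, limit read from the data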
Rpn11 inh: Rpn11 (PSMD14) deubiquitinase inhibitors, primary screen, biochemical, fluorescence polarization, uHTS; 26S proteasome non-ATPase regulatory subunit 14 (Homo sapiens), O00487; human 26S proteasome, Ub4-pepOG fluorescence polarization; 20S core pre-blocked with epoxomicin; actives 0.59% (n = 360,000); calls only at 20 µM;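 active means inhibition at 20 µM, scaled to each plate's controls, above about 33%, limit read from the data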
Target sequence (O00487 whole entry, looked up): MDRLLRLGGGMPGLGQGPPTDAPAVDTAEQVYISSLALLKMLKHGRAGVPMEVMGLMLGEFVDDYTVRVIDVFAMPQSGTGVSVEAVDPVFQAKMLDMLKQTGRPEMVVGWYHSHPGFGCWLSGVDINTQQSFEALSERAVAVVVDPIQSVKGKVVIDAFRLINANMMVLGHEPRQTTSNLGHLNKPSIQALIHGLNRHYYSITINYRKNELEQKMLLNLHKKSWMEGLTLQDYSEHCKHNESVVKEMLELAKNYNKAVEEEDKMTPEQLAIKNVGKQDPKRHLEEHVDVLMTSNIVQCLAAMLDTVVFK
CRFBP-R2 agonist: agonists of CRF-BP/CRF-R2 complex, primary screen, cell-based, HEK293, calcium dye fluorescence, uHTS | calcium dye fluorescence (FLIPR); percent of saturating CRF peptide response | AID 588473, 2011 | actives 0.46% (n = 350,000) | activation, % at 13.2 µM | CRF-binding protein / CRF receptor 2 complex (human);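 active means activation of at least 50%, plus an integration ratio under a set limit after plate pattern correction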;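 further: plate controls were neutral control wells without compound for no effect and CRF at EC100 for full effect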
Active calls of the source: *; i = inactive; · = no result shown; + = active, no number. This is a sample that favours compounds with a hit; in the whole collection about 2.3% have one here.

SMILES | CSN inh | TPT1 inhibitor | HNF4A DNA FP | CRFR2-BP antag | Rpn11 inh | CRFBP-R2 agonist
CC1=NOC(=O)/C1=C\c1ccc(-c2ccc(Cl)c(C(=O)O)c2)o1 | 11 | · | -24 | -15 | i | 17
CCc1ccc(/C(C)=N/NC(=O)CNC(=O)/C=C/c2ccccc2OC)cc1 | 1 | 0 | 1 | 8 | i | 0
CC(C)c1ccc(-n2cccc2/C=C2/C(=N)N3C=CSC3=NC2=O)cc1 | 22 | 10 | 51* | 8 | · | 0
COC(=O)CCC(=O)OC1(C)C(=O)C=C2C=C(c3ccsc3)OC=C2C1=O (stereo not given) | 38* | 10 | 8 | -2 | i | 5
CCCNC(=O)Cn1c(=O)/c(=C/c2ccc(-c3ccc([N+](=O)[O-])cc3)o2)s/c1=C\C(=O)C(C)(C)C | 65 | · | 144 | -93 | · | 165*
COc1ccc(C(=O)c2sc3nc(C)cc(-c4cccs4)c3c2N)cc1 | 10 | · | 30 | -70 | i | 67*
Cc1ccc(S(=O)(=O)Nc2ccc3ccccc3c2[N+](=O)[O-])cc1 | -1 | · | -5 | 90* | i | -9
CCCCCCCCCCCCCCCCn1cc[n+](C)c1 | 7 | 0 | 24 | 24 | + | 4
CCOc1ccc(/C=C2\SC(=S)N(CCC(=O)Nc3ccccc3C(=O)O)C2=O)cc1 | 5 | 0 | -5 | 55* | i | -3
COc1cc(NC(=O)c2cc(OC)c(OC)c(OC)c2)c2ncccc2c1 | 2 | · | 2 | 26 | i | -2
O=C(CNC(=O)Cc1ccccc1)NCC(=O)OCc1ccccc1 | 1 | -2 | 2 | 29 | i | 0
CC1=Nc2ccccc2/C1=C/c1c(N)n2c(S(=O)(=O)C(C)C)nsc2nc1=O | 6 | 2 | 3 | 26 | i | 0
Cc1ccc([N+](=O)[O-])cc1N=Nc1c(C)[nH]n(C(N)=S)c1=O | -3 | -3 | 3 | -3 | i | -1
O=[N+]([O-])c1ccc(NCc2ccc3c(c2)OCO3)cc1 | 6 | 0 | 0 | 4 | i | -1
Cc1cc(NC(=O)c2cc(-c3ccc(O)cc3)on2)no1 | -2 | -3 | 3 | -4 | i | 1
Cc1ccccc1Nc1nc(Cl)c(C=O)s1 | 9 | 27* | 6 | -59 | i | 14
CSc1ncccc1C(=O)N(C)CC(=O)Nc1cccc(F)c1 | -3 | -1 | 0 | 100* | i | 0
O=C(O)c1ccc(N/N=C/c2ccc(-c3ccccc3)cc2)cc1 | 3 | · | -6 | 21 | i | 1
O=C(Nc1nnc(S(=O)(=O)N2CCCC2)s1)c1cccc([N+](=O)[O-])c1 | 2 | -3 | 1 | 24 | i | 0
CC(Nc1ccc(Cl)cc1)c1cc(Cl)ccc1O (stereo not given) | -3 | -4 | 10 | 21 | i | -1
COc1ccc(/C=C2/SC(=S)N(NS(=O)(=O)c3ccccc3)C2=O)cc1 | 13 | 3 | 2 | 46 | i | 0
COC(=O)c1cc2sc(Cl)cc2n1CC(=O)Nc1ccc(OC)c(OC)c1OC | 3 | 1 | 4 | -51 | i | 55*
COC(=O)Cc1ccc(NC(=O)c2ccc(Br)o2)cc1 | -2 | -2 | 32 | 18 | i | 2
CCNC(=O)CN(C1CCCCC1)S(=O)(=O)c1ccc(F)cc1 | 4 | 0 | 37* | 46 | · | -1
CCN(CC)c1ccc2cc(-c3nc4ccccc4[nH]3)c(=O)oc2c1 | -72 | -7 | -87 | -190 | i | 227*
SMILES | CSN inh | TPT1 inhibitor | HNF4A DNA FP | CRFR2-BP antag | Rpn11 inh | CRFBP-R2 agonist
C=CCN(C(=O)CNC(=O)c1ccco1)C(C(=O)NC1CCCC1)c1cccs1 (stereo not given) | 0 | -5 | -1 | -14 | i | -1
S=c1[nH]nc(-c2cccc(Cl)c2)n1/N=C/c1ccco1 | · | -2 | · | -21 | · | -1
O=C(CCCc1ccccc1)Nc1nncs1 | 2 | 1 | -4 | 64* | i | -1
O=C1C(F)=CC(COC(c2ccccc2)(c2ccccc2)c2ccccc2)OC1n1cc(F)c(=O)[nH]c1=O (stereo not given) | 4 | · | 1 | -45 | i | 55*
Oc1ccccc1C=NCCN1CCN(CCN=Cc2ccccc2O)C1c1ccccc1O (stereo not given) | 5 | · | 0 | 66* | i | -5
Cc1ccc(CN2C(=O)NC(Cc3c[nH]c4ccccc34)C2=O)cc1 (stereo not given) | 4 | 1 | 6 | -16 | i | 5
Cc1ccc(CNC(=O)c2ccc(N3CCC4(CC3)CC(c3cccc(Br)c3)=NO4)c(NC(=O)c3c(Cl)cccc3Cl)c2)cc1 | 1 | 3 | 2 | 1 | i | 0
Cc1noc(C(F)(F)F)c1C(=O)NNC(=O)c1cccc(C(F)(F)F)c1 | 1 | 2 | 1 | 114* | i | 2
CC1(CCc2ccccc2)NC(=O)N(CC(=O)Nc2ccccc2C#N)C1=O (stereo not given) | -5 | · | 8 | -2 | i | 0
O=C(COc1ccc2ccccc2c1)Nc1cccc(C(=O)Nc2ccccc2C(=O)O)c1 | -4 | 4 | 0 | 59* | i | 0
Oc1ccccc1-c1cc(-c2ccco2)[nH]n1 | 23 | 1 | 4 | -4 | i | 1
Cc1ccccc1Oc1cc(NC(=O)CCCn2nc(C)c([N+](=O)[O-])c2C)cc([N+](=O)[O-])c1 | 2 | 3 | 3 | 51* | i | 7
C/C(=N/NS(=O)(=O)c1ccc(C)cc1)[C@H]1C[C@@H]1c1ccccc1 | -2 | 0 | -1 | 5 | i | -2
COc1ccc(C2c3sc(=O)[nH]c3SCC2C(N)=O)cc1 (stereo not given) | 3 | 11 | -2 | -8 | i | 3
O=C(Nc1ccccc1)Nc1cc(OCC(F)(F)F)cc(OCC(F)(F)F)c1 | 3 | · | -1 | 55* | i | 23
Cc1ccc(C)c(NC(=O)Cn2cnc3c(oc4ccccc43)c2=O)c1 | 9 | -1 | -3 | 52* | i | -4

Screening data as filed in PubChem BioAssay.
